Consider one molecule from ChEMBL document CHEMBL1926530, “Novel pyrazolo[1,5-a]pyridines as p110α-selective PI3 kinase inhibitors: Exploring the benzenesulfonohydrazide SAR” (Bioorg Med Chem, 2012).

For data set [1], the target named is Phosphatidylinositol 4,5-bisphosphate 3-kinase catalytic subunit beta isoform (Homo sapiens, UniProt P42338). Nature of the data set: Inhibition of recombinant PI3K p110beta using L-alpha-phosphatidylinositol as substrate and [gamma33P]ATP after 60 mins by thin layer chromatographic technique. In a few lines:
(§1)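 In-house recombinant enzyme (0.1 µg) with L-α-phosphatidylinositol in 40 mM Tris-HCl pH 7.4, 200 mM NaCl, 1 mM EDTA; DMSO 1% final. Started with 5 mM MgCl₂, 100 µM ATP plus [γ-³³P]ATP; 1 h at room temperature, stopped with 1 M HCl. Lipids extracted, separated by TLC, phosphorimaged. Nine inhibitor concentrations; two experiments, IC50 averaged.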

The target of data set [2] is T1, Phosphatidylinositol 4,5-bisphosphate 3-kinase catalytic subunit delta isoform (Homo sapiens, UniProt O00329).
T1 sequence (O00329 whole entry): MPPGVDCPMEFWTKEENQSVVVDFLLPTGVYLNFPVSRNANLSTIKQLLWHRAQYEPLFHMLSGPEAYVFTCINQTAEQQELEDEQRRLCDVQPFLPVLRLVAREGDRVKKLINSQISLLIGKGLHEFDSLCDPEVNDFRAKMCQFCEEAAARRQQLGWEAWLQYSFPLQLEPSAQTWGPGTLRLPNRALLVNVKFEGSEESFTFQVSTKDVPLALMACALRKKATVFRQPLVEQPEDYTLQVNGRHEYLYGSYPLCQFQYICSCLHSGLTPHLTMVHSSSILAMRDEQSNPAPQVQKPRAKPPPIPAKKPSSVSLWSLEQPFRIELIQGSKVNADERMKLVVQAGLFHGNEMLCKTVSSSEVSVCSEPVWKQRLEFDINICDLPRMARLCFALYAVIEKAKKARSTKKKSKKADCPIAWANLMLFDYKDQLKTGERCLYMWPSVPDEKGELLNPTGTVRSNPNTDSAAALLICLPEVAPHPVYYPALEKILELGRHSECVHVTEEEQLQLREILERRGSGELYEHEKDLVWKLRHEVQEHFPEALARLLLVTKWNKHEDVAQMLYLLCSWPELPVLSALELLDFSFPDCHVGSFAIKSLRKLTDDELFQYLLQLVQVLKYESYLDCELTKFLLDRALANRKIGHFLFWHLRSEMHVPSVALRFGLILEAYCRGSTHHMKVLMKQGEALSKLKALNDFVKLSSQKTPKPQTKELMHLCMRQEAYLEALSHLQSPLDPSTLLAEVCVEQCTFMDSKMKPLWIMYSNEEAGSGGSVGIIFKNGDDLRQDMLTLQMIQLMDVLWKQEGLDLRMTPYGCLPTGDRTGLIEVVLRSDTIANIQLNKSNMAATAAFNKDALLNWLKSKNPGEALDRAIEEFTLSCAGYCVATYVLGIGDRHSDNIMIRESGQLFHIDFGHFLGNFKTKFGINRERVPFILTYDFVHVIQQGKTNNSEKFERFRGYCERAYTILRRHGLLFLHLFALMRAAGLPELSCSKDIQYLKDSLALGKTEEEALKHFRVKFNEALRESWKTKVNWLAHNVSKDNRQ
The experiment in a line: Inhibition of recombinant PI3K p110delta using L-alpha-phosphatidylinositol as substrate and [gamma33P]ATP after 60 mins by thin layer chromatographic technique. The method, boiled down: as §1

Data set [3] is described as follows: Aqueous solubility of the compound. To be noted: water. Type of data set: physicochemical. The method, boiled down: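 Solid mixed with water to make 2 mM, sonicated 15 min, centrifuged 13000 rpm for 6 min. Clear supernatant diluted 2-fold with water, recentrifuged and injected on HPLC. Peak area compared with a DMSO standard solution of the compound, correcting for dilution and injection volume.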

Data set [4] has as its target Ribosomal protein S6 kinase alpha-1 (Homo sapiens) (UniProt Q15418). Nature of the data set: Inhibition of RSK1 assessed as residual activity at 10 uM.
For data set [5], the target named is High affinity nerve growth factor receptor (Homo sapiens) (UniProt P04629). Nature of the data set: Inhibition of TrkA assessed as residual activity at 1 uM.
High affinity nerve growth factor receptor (Homo sapiens), sequence (P04629 33-796 limits assumed): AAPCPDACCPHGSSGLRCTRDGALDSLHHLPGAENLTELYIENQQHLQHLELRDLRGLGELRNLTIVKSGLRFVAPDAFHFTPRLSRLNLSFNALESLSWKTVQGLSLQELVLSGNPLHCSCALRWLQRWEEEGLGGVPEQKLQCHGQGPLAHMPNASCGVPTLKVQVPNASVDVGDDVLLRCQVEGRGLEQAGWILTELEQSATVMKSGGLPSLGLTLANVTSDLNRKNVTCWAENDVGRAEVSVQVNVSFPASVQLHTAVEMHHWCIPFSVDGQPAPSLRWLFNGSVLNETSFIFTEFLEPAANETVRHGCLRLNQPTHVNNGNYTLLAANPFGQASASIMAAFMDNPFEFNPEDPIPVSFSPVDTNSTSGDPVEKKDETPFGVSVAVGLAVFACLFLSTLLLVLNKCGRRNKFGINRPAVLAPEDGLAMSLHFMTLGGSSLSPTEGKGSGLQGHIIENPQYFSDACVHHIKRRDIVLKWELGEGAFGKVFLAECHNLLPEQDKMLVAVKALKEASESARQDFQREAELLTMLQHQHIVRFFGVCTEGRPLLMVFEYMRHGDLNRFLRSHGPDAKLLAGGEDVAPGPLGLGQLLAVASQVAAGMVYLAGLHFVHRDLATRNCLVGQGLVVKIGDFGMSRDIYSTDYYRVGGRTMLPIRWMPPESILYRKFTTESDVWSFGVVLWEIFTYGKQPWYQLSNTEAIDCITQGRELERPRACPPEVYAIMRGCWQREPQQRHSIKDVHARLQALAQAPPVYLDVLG
Data set [6] can be described thus: Inhibition of PKA assessed as residual activity at 10 uM.
The nature of data set [7]: AUC (0 to infinity) in CD1 mouse at 10 mg/kg, ip. The class given is ADME, organism-based. On the set-up: time infinity, dose 10 mg/kg, route intraperitoneal. The conditions noted are these: plasma. The method, boiled down:
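Age-matched specific pathogen-free male CD-1 mice; single 10 mg/kg i.p. dose in 5% DMSO, 45% PEG-400, 20% 2-hydroxypropyl-β-cyclodextrin, 30% water. Blood sampled at multiple times post-dose; plasma taken after centrifugation (10 min, 6000 rpm, 20 °C). Plasma analysed by LC-MS/MS; parameters from non-compartmental analysis.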

Data set [8] addresses Serine/threonine-protein kinase mTOR (Homo sapiens, UniProt P42345). Nature of the data set: Inhibition of mTOR.

In brackets after ≈: the same amount, converted by molar mass.

Ribosomal protein S6 kinase alpha-1 (Homo sapiens), sequence (Q15418 whole entry): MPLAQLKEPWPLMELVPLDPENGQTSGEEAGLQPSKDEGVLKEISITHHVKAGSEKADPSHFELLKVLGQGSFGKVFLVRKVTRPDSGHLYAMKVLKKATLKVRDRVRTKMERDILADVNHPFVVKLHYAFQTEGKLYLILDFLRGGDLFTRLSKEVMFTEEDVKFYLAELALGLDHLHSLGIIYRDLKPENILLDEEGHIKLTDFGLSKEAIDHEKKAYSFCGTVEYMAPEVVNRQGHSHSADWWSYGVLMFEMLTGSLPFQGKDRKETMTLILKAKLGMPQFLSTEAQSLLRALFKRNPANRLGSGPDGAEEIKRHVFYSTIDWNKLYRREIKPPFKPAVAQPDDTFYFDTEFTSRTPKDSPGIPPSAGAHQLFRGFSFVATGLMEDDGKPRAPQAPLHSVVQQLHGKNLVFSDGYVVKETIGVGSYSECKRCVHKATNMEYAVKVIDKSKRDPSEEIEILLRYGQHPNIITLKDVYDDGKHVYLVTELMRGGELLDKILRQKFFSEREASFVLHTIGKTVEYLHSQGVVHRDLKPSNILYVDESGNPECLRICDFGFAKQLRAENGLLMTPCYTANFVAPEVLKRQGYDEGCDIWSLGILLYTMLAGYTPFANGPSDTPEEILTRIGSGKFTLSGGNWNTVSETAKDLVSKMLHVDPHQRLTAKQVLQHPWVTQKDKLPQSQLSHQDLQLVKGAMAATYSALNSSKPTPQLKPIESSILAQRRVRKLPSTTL
Phosphatidylinositol 4,5-bisphosphate 3-kinase catalytic subunit beta isoform, sequence (P42338 whole entry, canonical isoform): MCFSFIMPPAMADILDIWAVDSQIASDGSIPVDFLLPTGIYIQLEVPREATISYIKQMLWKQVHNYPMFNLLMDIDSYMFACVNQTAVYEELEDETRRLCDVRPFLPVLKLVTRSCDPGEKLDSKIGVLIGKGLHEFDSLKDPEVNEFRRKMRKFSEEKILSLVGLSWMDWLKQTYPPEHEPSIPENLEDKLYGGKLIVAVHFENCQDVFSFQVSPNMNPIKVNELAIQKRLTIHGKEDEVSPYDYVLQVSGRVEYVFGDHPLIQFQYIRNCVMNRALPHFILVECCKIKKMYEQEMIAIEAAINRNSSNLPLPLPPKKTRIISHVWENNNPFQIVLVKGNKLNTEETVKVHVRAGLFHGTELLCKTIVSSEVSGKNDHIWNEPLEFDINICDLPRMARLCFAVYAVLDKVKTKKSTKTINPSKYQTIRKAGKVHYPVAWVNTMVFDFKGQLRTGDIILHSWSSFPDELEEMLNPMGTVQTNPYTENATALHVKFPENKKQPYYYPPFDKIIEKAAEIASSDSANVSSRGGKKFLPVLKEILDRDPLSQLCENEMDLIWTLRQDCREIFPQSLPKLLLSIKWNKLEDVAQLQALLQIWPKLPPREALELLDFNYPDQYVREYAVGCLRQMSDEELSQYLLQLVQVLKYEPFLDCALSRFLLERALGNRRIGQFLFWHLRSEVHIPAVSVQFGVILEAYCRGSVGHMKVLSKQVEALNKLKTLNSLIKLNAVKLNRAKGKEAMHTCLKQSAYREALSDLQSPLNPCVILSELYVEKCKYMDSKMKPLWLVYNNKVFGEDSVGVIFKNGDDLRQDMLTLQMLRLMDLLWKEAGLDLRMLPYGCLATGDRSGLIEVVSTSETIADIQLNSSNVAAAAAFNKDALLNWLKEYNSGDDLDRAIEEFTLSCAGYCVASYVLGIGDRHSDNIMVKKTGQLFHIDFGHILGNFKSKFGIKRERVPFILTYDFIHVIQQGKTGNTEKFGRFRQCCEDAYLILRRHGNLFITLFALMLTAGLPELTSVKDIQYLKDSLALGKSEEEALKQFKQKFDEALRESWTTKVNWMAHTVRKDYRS

As usually defined, the IC50 is the concentration that gives 50% inhibition. For orientation: solubility means the concentration that dissolves in the medium under given conditions. A higher solubility goes with a readily soluble substance. The term AUC(0-inf) denotes the area under the concentration-time curve extrapolated to infinity. `Cc1ccc([N+](=O)[O-])cc1S(=O)(=O)N(CCO)/N=C/c1cnn2ccc(C#N)cc12`: the IC50 in data set [1] was 51 nM; in data set [2], 54 nM; in data set [8] it was 234 nM. In data set [3], this molecule had a solubility of 1.2 µg/mL (≈ 2.8 µM). Besides, the figures for the Activity in data set [4], in data set [5] and in data set [6] were 5%, 73% and 8%, respectively. Besides, the AUC(0-inf) in data set [7] turned out to be 3.16 µM·h.
